bIAP inh: intestinal alkaline phosphatase (bovine) inhibition; AID 1019; purified bovine IAP, CDP-star luminescence, 30 min; 190,000 tested, under 10 active; inhibition, % at 20 µM;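 active = over 50% inhibition of intestinal alkaline phosphatase at 20 µM in the single-dose screen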
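Incubation: 30 min reaction at room temperature / Material: purified bovine intestinal alkaline phosphatase (IAP) enzyme / Input: enzyme at 1/65,000,000 dilution / Dosing: 20 µM single dose / Signal: CDP-star luminescence signal / Reagent: CDP-star chemiluminescent phosphatase substrate, 30 µM final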
mIAP inh: blocks mouse intestinal alkaline phosphatase. AID 2806. actives 0.2% (n = 330,000). inhibition, % at 10 µM. purified mouse IAP, CDP-Star luminescence, 30 min;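 active = inhibition of at least 40% at 10 µM in the primary screen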;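 also: plate controls were DMSO with enzyme for no effect and no enzyme wells for full effect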
hIAP act: increases human intestinal alkaline phosphatase activity; actives 0.16% (n = 330,000); AID 2524; activation factor at 10 µM; P09923; purified human IAP, CDP-Star luminescence, 30 min; active compounds read high; 1 = vehicle-only enzyme, 0 = enzyme-free background;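 active = activation factor of the enzyme at least 2-fold when tested at 20 µM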
Target sequence (P09923 whole entry, looked up): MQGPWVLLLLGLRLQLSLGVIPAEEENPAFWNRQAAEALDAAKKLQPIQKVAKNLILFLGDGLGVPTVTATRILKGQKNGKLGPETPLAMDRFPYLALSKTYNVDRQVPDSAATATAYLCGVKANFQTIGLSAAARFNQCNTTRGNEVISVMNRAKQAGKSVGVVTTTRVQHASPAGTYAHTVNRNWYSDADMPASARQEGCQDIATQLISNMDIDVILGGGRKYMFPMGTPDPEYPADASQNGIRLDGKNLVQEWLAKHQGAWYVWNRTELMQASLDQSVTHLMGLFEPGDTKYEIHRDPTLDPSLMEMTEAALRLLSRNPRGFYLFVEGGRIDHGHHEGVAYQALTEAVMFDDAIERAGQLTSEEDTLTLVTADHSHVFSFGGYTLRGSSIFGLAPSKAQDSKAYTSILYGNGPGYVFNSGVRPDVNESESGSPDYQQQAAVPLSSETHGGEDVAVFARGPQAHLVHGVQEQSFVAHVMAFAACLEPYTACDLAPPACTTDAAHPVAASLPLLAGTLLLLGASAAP
bIAP activator: increases bovine intestinal alkaline phosphatase activity. purified bovine IAP, CDP-star luminescence, 30 min; active compounds read high; fold of DMSO-control signal, blank-subtracted. activation factor at 20 µM. actives 0.17% (n = 200,000);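 active = activation factor of 2 or more at 20 µM, a signal rise over negative controls twice the positive control's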
hIAP block: blocks human intestinal alkaline phosphatase; purified IAP, CDP-Star luminescence, 30 min; actives 0.12% (n = 330,000); P09923; AID 2544; inhibition, % at 10 µM;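 active = inhibition reaching a set limit with compound at 10 µM in the primary screen, cut at about 35% in these data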;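 also: plate controls were DMSO wells with enzyme for no effect and no-enzyme buffer wells for full effect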
mIAP activ: mouse IAP activation | muIAP, CDP-Star luminescence, 30 min; active compounds read high; 1 = vehicle-only enzyme signal, 0 = enzyme-free wells | activation factor at 10 µM | actives 0.24% (n = 330,000) | AID 2805;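 active = activation factor of at least 2 at 20 µM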
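Assay system: mouse IAP enzyme; Reagent: CDP-Star chemiluminescent phosphatase substrate; Compound: DMSO-dissolved test compounds; Incubation: 30 min, room temperature; Technique: luminescence from enzymatic CDP-Star hydrolysis; Controls: DMSO-only wells and no-enzyme negative control.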
hIAP act confirm: human IAP activation confirmation; AID 434926; activation (%Activity, negative = activation), % at 8.3 µM; purified IAP, CDP-Star luminescence, 30 min; active compounds read low; actives 10% (n = 880); shares compounds with hIAP act;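 active = at least twofold enzyme activation in any of six single-dose repeats, which the averaged readout prints as negative percent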
* = called active by the depositor. Most compounds without a hit are left out; they make up all but 0.72% or so of the library.

`S=C(NCc1cccnc1)Nc1cccc(Cl)c1` gave bIAP inh 11, mIAP inh -14, hIAP act 1, bIAP activator 0.9, hIAP block -4 and mIAP activ 1.1.
For Cn1nc(C(=O)NNC(=O)c2ccc(Cl)c(S(N)(=O)=O)c2)c2ccccc2c1=O the results were mIAP inh 33, hIAP act 2.1*, hIAP block -105, mIAP activ 0.67 and hIAP act confirm 2.
Screening CC(C(=O)Nc1ncn[nH]1)N1C(=O)c2ccccc2C1=O (stereo not drawn) returned bIAP inh -12, mIAP inh -3, hIAP act 1.3, bIAP activator 1.1, hIAP block -26 and mIAP activ 1.
For O=C1NC(Cc2ccccc2)c2nc3ccccc3c(=O)n2-c2cc(Cl)ccc21 (stereo not drawn) the results were mIAP inh 6, hIAP act 0.99, hIAP block 0 and mIAP activ 0.94.
For O=C(/C=C/c1ccccc1O)c1ccco1 the results were mIAP inh 22, hIAP act 0.58, hIAP block 42*, mIAP activ 0.78 and hIAP act confirm -104*.
`O=C(NNC(=S)NC1CCCCC1)c1ccccc1Br` gave mIAP inh -3, hIAP act 2*, hIAP block -101, mIAP activ 1 and hIAP act confirm -43*.
For CN(C(=O)Cn1cccc1C1=NC(c2ccccc2)CO1)c1ccccc1 (stereo not drawn) the results were bIAP inh -4, mIAP inh 5, hIAP act 0.62, bIAP activator 1, hIAP block 38*, mIAP activ 0.95 and hIAP act confirm -55.
COc1ccc(S(=O)(=O)N2CCN(Cc3ccco3)CC2)cc1 was read as mIAP inh 2, hIAP act 0.98, hIAP block 2 and mIAP activ 0.98.
Screening Cc1ccc(C(=O)NNC(=O)CCCCC(=O)NNC(=O)c2ccc(C)cc2)cc1 returned mIAP inh -4, hIAP act 2.3*, hIAP block -131, mIAP activ 1 and hIAP act confirm -23.
For CC(=O)Nc1sc(N/N=C\c2ccccc2)nc1-c1cccs1 the results were bIAP inh -3, mIAP inh 22, hIAP act 1.1, bIAP activator 1, hIAP block -7 and mIAP activ 0.78.
COc1ccc(-c2nnc(SCC(=O)N3CCOCC3)n2C)cc1OC was read as bIAP inh 10, mIAP inh 0, hIAP act 2.3*, bIAP activator 0.9, hIAP block -127, mIAP activ 1 and hIAP act confirm 5.
`CC(=O)Nc1ccc(S(=O)(=O)N(C)CC(=O)NNC(=O)Cc2nc3ccccc3n2C)cc1` gave mIAP inh -6, hIAP act 2.3*, hIAP block -130, mIAP activ 1.1 and hIAP act confirm -50.
Screening Cc1noc(C)c1CSCC(=O)Nc1cc(C(F)(F)F)ccc1N1CCOCC1 returned mIAP inh -10, hIAP act 1, hIAP block -2 and mIAP activ 1.1.
Screening COc1ccc(S(=O)(=O)N2CCSC2C)cc1C (stereo not drawn) returned mIAP inh 12, hIAP act 1.1, hIAP block -6 and mIAP activ 0.88.
Screening CCOC(=O)C1Nc2ccc(C(=O)O)cc2C2C=CCC12 (stereo not drawn) returned mIAP inh 14, hIAP act 1.1, hIAP block -6 and mIAP activ 0.86.
For COc1cc(NC(C)CCCN)c2ncccc2c1 (stereo not drawn) the results were mIAP inh 1, hIAP act 0.48, hIAP block 52*, mIAP activ 0.99 and hIAP act confirm -49.
`O=C(NNC(=S)NC(=O)c1ccccc1[N+](=O)[O-])c1ccccc1O` gave bIAP inh -44, mIAP inh 27, hIAP act 2.4*, bIAP activator 1.4, hIAP block -135, mIAP activ 0.73 and hIAP act confirm 27.
For CC(C)OC(=O)COc1cc(O)c2c(=O)cc(-c3ccccc3)oc2c1 the results were mIAP inh 8, hIAP act 0.91, hIAP block 9 and mIAP activ 0.92.
Screening Cc1ccc(C(=O)NNC(=O)c2csc(N3CCOCC3)n2)o1 returned mIAP inh 13, hIAP act 1.9, hIAP block -90 and mIAP activ 0.87.
`CCn1cc(CN2CCN(C)C(CCO)C2)c2ccccc21` (stereo not drawn) gave mIAP inh -2, hIAP act 2.8*, hIAP block -185, mIAP activ 1 and hIAP act confirm 29.
CC(C)Nc1nc(NC(C)C)nc(Oc2ccc(OCc3ccccc3)nn2)n1 was read as bIAP inh 3, mIAP inh -3, hIAP act 0.63, bIAP activator 1, hIAP block 37*, mIAP activ 1 and hIAP act confirm -39.
For Cc1ccsc1C(=O)OCC(=O)N1CC(C)CC(C)C1 (stereo not drawn) the results were mIAP inh 9, hIAP act 0.85, hIAP block 15 and mIAP activ 0.91.
For CC(=O)N/N=C/c1cc(C(C)C)cc(/C=N/NC(C)=O)c1O the results were bIAP inh -43, mIAP inh 11, hIAP act 2.5*, bIAP activator 1.4, hIAP block -154, mIAP activ 0.89 and hIAP act confirm -11.
`Cn1nc(C(=O)NNC(=O)CCOc2ccc(C(C)(C)C)cc2)c2ccccc2c1=O` gave mIAP inh 4, hIAP act 2.1*, hIAP block -114, mIAP activ 0.96 and hIAP act confirm -19.
Oc1ccc(-c2csc(-c3ccccc3)n2)cc1O was read as bIAP inh 8, mIAP inh 16, hIAP act 0.9, bIAP activator 0.9, hIAP block 10 and mIAP activ 0.84.
Screening C[C@H](CO)N1C[C@H](C)[C@@H](CN(C)CC2CCCCC2)Oc2c(NC(=O)Cc3ccccc3)cccc2C1=O returned mIAP inh -2, hIAP act 1.2, hIAP block -24 and mIAP activ 1.
For O=C(Nc1cccc(C(=O)O)c1)/C(=C\c1ccccc1Cl)NC(=O)c1ccco1 the results were mIAP inh -2, hIAP act 0.9, hIAP block 10 and mIAP activ 1.
For CCOC(=O)C(=O)N/N=C(/c1ccccc1)c1ccc(OC)cc1 the results were mIAP inh -3, hIAP act 0.63, hIAP block 37*, mIAP activ 1 and hIAP act confirm -47.
Screening CCOc1ccc(CCNC(=O)c2cc(-c3ccccc3)c(N3CCOCC3)s2)cc1OCC returned mIAP inh -116, hIAP act 2.5*, hIAP block -152, mIAP activ 2.2* and hIAP act confirm 1.
